Results of several laboratories.
Target: Casein kinase I isoform alpha (CSNK1A1, Homo sapiens, UniProt P48729)

| SMILES | observed | mode | method | cells | tested at | quantity | result |
| --- | --- | --- | --- | --- | --- | --- | --- |
| COc1cc2ncnc(Nc3ccc(Oc4ccccc4)c(C)c3C)c2cc1OC | enzyme activity | inhibitor | – | – | 1 µM | inhibition | 3% |
| C[S+]([O-])c1ccc(-c2nc(-c3ccncc3)c(-c3ccc(F)cc3)[nH]2)cc1 (stereo not drawn) | cell-free assay | – | – | – | 0.5 µM | remaining signal | 63.9% |
| Nc1cnc(N2CCc3cc(S(=O)(=O)Nc4c(F)cc(Cl)cc4F)cc(N4CCCC4=O)c32)nc1 | cell-free assay | – | competition with immobilised ligand | – | 1 µM | remaining binding | 100% |
| O=C1Nc2ccc(Cl)cc2C1=Cc1cc(Cl)c(O)c(Cl)c1 | cell-free assay | – | – | – | 0.5 µM | remaining signal | 92.6% |
| Nc1c(C(=O)NCc2ccc(C(=O)NCCCC3CCCCC3)cc2)cnn1-c1ccccc1 | cell-free assay | – | competition with immobilised ligand | – | 0.1 µM | remaining binding | 100% |
| Cc1sc(C(=O)NC2COC2)cc1-n1cc(NC(=O)Nc2c(F)cccc2Cl)cn1 | enzyme activity | inhibitor | – | – | 10 µM | remaining activity | 81.1% |
| CCN1CCN(Cc2ccc(NC(=O)c3ccc(C)c(Oc4ccnc5[nH]ccc45)c3)cc2C(F)(F)F)CC1 | target engagement in cells | inhibitor | chemoproteomics | A-375 | 5 µM | inhibition | -60.9% |
| O=Nc1c(-c2c(O)[nH]c3cc(Br)ccc23)[nH]c2ccccc12 | enzyme activity | inhibitor | – | – | 0.5 µM | activity vs control | 95.1% |
| CCN1CCN(Cc2ccc(NC(=O)c3ccc(C)c(/C=C/c4cnc5[nH]ccc5c4OC)c3)cc2C(F)(F)F)CC1 | target engagement in cells | inhibitor | chemoproteomics | A-375 | 0.5 µM | inhibition | -75.1% |
| CNc1cccc2cc(C(=O)Nc3ccc(C(=O)O)cc3)c(=O)[nH]c12 | enzyme activity | inhibitor | – | – | 10 µM | inhibition | 3.5% |
| CC(C)(C)c1nc(-c2cccc(NS(=O)(=O)c3c(F)cccc3F)c2F)c(-c2ccnc(N)n2)s1 | enzyme activity | inhibitor | radiometric | – | 1 µM | remaining activity | 94% |
| Cc1c(NC(=O)c2cc(C(N)=O)nc3cc(F)ccc23)c(C(F)(F)F)nn1Cc1ccc(C#N)cc1 | cell-free assay | – | competition with immobilised ligand | – | 1 µM | remaining binding | 72% |
| CN(C)C1CCN(CC#Cc2nn(C3CCCC3)c3nc(NCc4ccccc4)ncc23)C1 (stereo not drawn) | enzyme activity | inhibitor | FRET | – | 1 µM | inhibition | 2% |
| CC(=O)N1CCC(c2ccc(C(=O)NC3=NCCN3)cc2C(F)(F)F)CC1 | cell-free assay | – | competition with immobilised ligand | – | 1 µM | remaining binding | 76% |
| COc1cc(OC)c(C=C2C(O)=Nc3ccccc32)c(OC)c1 | cell-free assay | inhibitor | – | – | 0.5 µM | remaining signal | 59.6% |
| O=C(NS(=O)(=O)c1ccc(NCC2CCOCC2)c([N+](=O)[O-])c1)c1ccc(N2CCN(Cc3ccc(C(F)(F)F)cc3-c3ccc(Cl)cc3)CC2)cc1Oc1cnc2[nH]ccc2c1 | cell-free assay | – | competition with immobilised ligand | – | 1 µM | remaining binding | 96% |
| c1ccc(CNc2nc(N3CCOc4ccccc43)nc3c2CCCC3)cc1 | target engagement in cells | inhibitor | chemoproteomics | – | 20 mM | inhibition | -1.4% |
| Cc1ccc(C(=O)NCc2ccsc2)cc1C#Cc1cn(C(C)C)c2ncnc(N)c12 | enzyme activity | inhibitor | – | – | 1 µM | activity vs control | 86% |
| CCC(=O)N[C@H]1CC[C@@H](C(=O)N(C)c2ccc(-c3nc4ccccc4o3)cc2)C1 | cell-free assay | – | competition with immobilised ligand | – | 1 µM | remaining binding | 82% |
| O=C1Cc2c([nH]c3ccc(Br)cc23)-c2ccccc2N1 | cell-free assay | – | – | – | 0.5 µM | remaining signal | 95.1% |
| Cc1cc(-n2nc(Cc3cc(F)cc(C(F)(F)F)c3)nc2C)ccc1C(N)=O | cell-free assay | – | competition with immobilised ligand | – | 1 µM | remaining binding | 100% |
| N#CCCc1ccc2c(c1)-c1[nH]c3ccc([N+](=O)[O-])cc3c1CC(=O)N2 | cell-free assay | – | – | – | 0.5 µM | remaining signal | 95.1% |
| CN(C)C(=O)Cn1cc(-c2nc(C3(c4ccc(-c5cnc(N)nc5)cc4)CC3)no2)cn1 | cell-free assay | – | competition with immobilised ligand | – | 1 µM | remaining binding | 62% |
| CN(CCCC(F)(F)F)c1nccc(-c2cnn3ncccc23)n1 | binding | – | – | – | 1 µM | remaining binding | 86% |
